Assay results published in ChEMBL document CHEMBL4513216, “Probing the Open Global Health Chemical Diversity Library for Multistage-Active Starting Points for Next-Generation Antimalarials” (ACS Infect Dis, 2020).

Test: Toxicity liver stage against HepG2, at 10uM
Format: cell-based
Design: test concentration 10 uM, cell line HepG2-A16-CD81EGFP
Details: human, HepG2-A16-CD81EGFP cells; read-out: INHIBITION
Method in brief: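 Uninfected HepG2-A16-CD81EGFP cells, 3 × 10^3 per well, 1536-well, plated on prespotted compound at 10 μM final, parasite-free screening media added to match infected plates; puromycin 10 μM positive, DMSO 0.5% negative; run in parallel with 48 h PbLuc assay at 37 °C, 5% CO2; viability by CellTiter-Glo luminescence, normalized to controls.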

Compound	cytotoxicity at 10 µM
COc1ccc(C(=O)c2cnc(C(C)C)n2C)cc1	15.5%
Cn1ncc2c1NC(=O)CC2c1ccc(Cl)cc1Cl (stereo not given)	59.9%
O=C1CO[C@@H]2CN(S(=O)(=O)c3ccccc3)C[C@H]2N1CC1CC1	-3.1%
CC[C@@H](Cn1ncc2ccccc2c1=O)NC(=O)c1ccco1	8.44%
CN(C(=O)c1ccccc1F)[C@@H]1CC[C@@H](O)[C@@H]1O	-6.11%
CN(C)c1cc(C2CCCN(C(=O)c3ccc(=O)[nH]n3)C2)ccn1 (stereo not given)	-9.04%
Cn1ncc(Cl)c1C(=O)N1CCc2nc3sccc3c(=O)n2CC1	-26.7%
CN(C(=O)c1ccnn1C)[C@@H]1CCC[C@@H](Oc2ccccc2)[C@@H]1O	-35.9%
Cc1ccccc1CN(C)C(=O)c1cc(C2CCCN2C)ccn1 (stereo not given)	-4.76%
Cc1noc2nc(C3CCCN(Cc4ccncc4)C3)cc(C(F)F)c12 (stereo not given)	-16.7%
CNC(=O)C1(c2cnccn2)CCCN1C(=O)c1c(F)cccc1F (stereo not given)	-24.1%
Cc1csc(C(Cc2ccsc2)NC(=O)Cn2cccnc2=O)n1 (stereo not given)	-22.2%
O=c1c2ccccc2nc2n1C(CSc1ccc(Cl)cc1Cl)CN2 (stereo not given)	6.01%
CCN(C)S(=O)(=O)c1c(F)cc(NC(C)=O)cc1F	-40.7%
CC(C)c1noc(CCC(=O)Nc2cc(F)ccc2F)n1	-15.4%
COc1ccc(NC(=O)NCC(C)N2CCc3ccccc32)cc1 (stereo not given)	-2.42%
CCC(C)(CC(=O)OC)NC(=O)c1ccc(C(C)=O)cc1 (stereo not given)	-4.89%
Clc1cccc(N2CCC(NCc3ncc[nH]3)C2)c1 (stereo not given)	7.41%
Cc1n[nH]cc1CNC(=O)[C@H]1CCCCN1C(=O)OC(C)(C)C	-0.311%
CC(C)(C)c1cnc(CNCC2CCCN2c2cccnn2)o1 (stereo not given)	-2.2%
Cn1cc(C(=O)N(Cc2ccco2)Cc2cccs2)ccc1=O	-0.0261%
CC(C)N(Cc1ccccn1)C(=O)CCC(=O)c1ccccc1	3.33%
CN1CCN(S(=O)(=O)c2ccc(Cl)c(Cl)c2)c2cnccc21	5.57%
CCN1CCc2c(cccc2NC(=O)CN(C)C2CCSC2)C1 (stereo not given)	-47%
CN(C)c1nccc(N(C)C2CCOCC2)n1	3.13%
COc1cccc(C(=O)NC(C)CCN2CCOCC2)c1F (stereo not given)	-45.2%
Cc1nc([C@@H]2C[C@@H]3CCN(C(=O)Cc4ccsc4)C[C@H]3O2)no1	1.85%

Compound	cytotoxicity at 10 µM
N[C@H]1CN(C(=O)CCc2cc(Cl)no2)C[C@@H]1c1ccccc1	-7.03%
CSCCC(=O)N1CCCN(c2ccccc2C)CC1	-9.31%
Cc1nc(CN2CCCn3nc(CNC(=O)C4CCC4)cc3C2)co1	3.26%
CCCc1ccc(CN2CCN(C(=O)CC(C)C)[C@@H]3CS(=O)(=O)C[C@@H]32)o1	5.31%
Cc1ccc2oc(=O)n(CCC(=O)N3CCC4(CN(C)C(=O)O4)C3)c2c1 (stereo not given)	1.66%
Cc1nc(CN(C)C(=O)c2cccc(CC3CCNCC3)c2)no1	-5.56%
COc1ccc(N2CCN(C(=O)C3CN(C)C(=O)N3)CC2(C)C)cc1 (stereo not given)	0.254%
COCCC(=O)NCc1cccnc1-n1cnc2ccccc21	-8.42%
CCc1noc(CN(C)C(=O)c2ccccc2-c2ncn[nH]2)n1	16.7%
Cc1ccnc(Cn2cc(-c3cccc(C(C)N(C)C)c3)nn2)c1 (stereo not given)	1.74%
CC(C)N1CCC(C(=O)N2CCCN(c3ccccc3)CC2)CC1	7.4%
CCn1cc(CN(C)c2nc(C)c3ccc(S(C)(=O)=O)cc3n2)cn1	48.8%
N[C@H]1CN(C(=O)c2ccccc2OCCc2ccccc2)C[C@@H]1C1CC1	-2.68%
O=C(NC1CCOC1)c1cccc(S(=O)(=O)NCCCc2ncc[nH]2)c1 (stereo not given)	-2.26%
Cc1cnc(C(=O)N2CCCC(c3nccn3Cc3cscn3)C2)cn1 (stereo not given)	-7.92%
OC1(CN2CCCCC2)CCN(c2cc(C(F)(F)F)ccn2)C1 (stereo not given)	-2.22%
COc1nc(C)c(C(=O)NCc2cc(N3CCOCC3)ncn2)s1	12.9%
OCc1csc(N2CCCN(Cc3ccc(F)cc3)CC2)n1	-2.58%
COc1cccc(Cn2cc(C3=CCN(CC(=O)N(C)C)CC3)cn2)c1	-13.1%
CCN1CC(C(=O)N2CCN(c3nsc4ccccc34)CC2)CCC1=O (stereo not given)	16.2%
O=S1(=O)COCCN1Cc1ccc(F)cc1Cl	14.7%
O=c1cnc2ccccc2n1CCCn1ccnc1	-3.85%
CC(C)NS(=O)(=O)c1cc(C(=O)O)cc(-c2ccc3c(c2)OCCO3)c1	-2.34%
O=C(CCn1ccnc1)N1CC[C@@H](c2ccc3ccccc3c2)[C@H](O)C1	-0.288%
CC(C)Cc1ncc2c(n1)CN(c1nc3ccccc3cc1CO)C2	1.18%
CCN(CC)C(=O)[C@@H]1C[C@H](n2cc(-c3ccccn3)nn2)CN1	-20.6%
O=C(N1CCC(Oc2ccncc2)CC1)C1(c2ccc(F)cc2)CC1	-7.66%

Compound	cytotoxicity at 10 µM
CC(C)c1nc(C2CCCN2Cc2nnc(C3CCC3)o2)no1 (stereo not given)	-15.6%
Cc1nc(CNC(=O)NCC(O)c2ccc(F)cc2)cs1 (stereo not given)	-10.4%
Cn1cc(C(=O)N2CCSc3ccccc32)ccc1=O	-22.9%
O=C(NCCN1CCCC1)C1(c2ccc(Cl)cc2)CCOCC1	-2.16%
c1ccc(-c2nc(CNCCn3cccn3)cs2)nc1	-21.1%
CCN1CCN(C2CCN(Cc3nc(C4CC4)no3)CC2)C1=O	-2.69%
COc1cccc2cc(CNC(=O)N3CCOC(C)(C)C3)oc12	-14.8%
CCN1CCN(C(=O)NCc2cccnc2-n2cccn2)CC1	-7.97%
COc1ncccc1CNC(=O)c1ccco1	-8.48%
c1cncc(-c2noc(CN3CCCCC3Cn3cccn3)n2)c1 (stereo not given)	-2.42%
Cc1cc(CN(C)C(=O)c2ccc(OCC(F)(F)F)nc2)no1	-6.19%
Cc1nn(C)c(N(C)C)c1CNCc1ccccc1Cn1cccn1	-8.06%
COc1ccccc1CC(=O)NS(=O)(=O)c1ccc(C(N)=O)cc1	-5.2%
Cc1cc(NC(=O)CN2CCc3cnc(C)nc3C2)on1	-5.33%
COc1ccc(-c2nc(CN3CCc4c(ncn4C)C3)cs2)cc1	3%
Cc1cc(C(=O)NCc2ccnc(N(C)C)c2)c(C)o1	-2.43%
CC1CCCCN1CCNC(=O)c1ccn(-c2ccc(F)cc2)n1 (stereo not given)	-1.91%
CC(=O)N(Cc1noc(C)n1)C1CCN(CCOc2ccccc2)C1 (stereo not given)	-2.04%
CCC(CN1CCCC1)n1cncc1-c1cnn(-c2ccccc2)c1 (stereo not given)	5.87%
Cc1noc(C)c1S(=O)(=O)N1CCc2nc(C3CCNCC3)ncc2C1	-22.9%
CC(C)(C)C(=O)N1C[C@H](c2ccsc2)[C@H]2CN(C3CCCC3)CC[C@H]21	2.33%
Cc1ccc(CNC(=O)CN2CCN(CC(O)C3CC3)CC2)cc1 (stereo not given)	4.91%
Cc1ccc(CN2CCC3(CC2)OC(C(=O)N(C)C)c2ccccc23)o1 (stereo not given)	4.34%
Cc1nc(CN2CCC3(CC2)NC(=O)CC3c2ccccc2)cs1 (stereo not given)	4.33%
FC1(F)CCN(Cc2ccccn2)CC12CCN(c1cnccn1)C2 (stereo not given)	-108%
CN(C)C(=O)CN1C[C@H]2CC[C@@H](C1)N(Cc1ccc3nsnc3c1)C2	2.3%
